Experimental data from ChEMBL document CHEMBL1123039, “N-substituted imidazolines and ethylenediamines and their action on alpha- and beta-adrenergic receptors” (1985).
Blank lines part the entries; values can stand above or below the molecule they belong to.

Assays:
[1] = test system: Rattus norvegicus; experiment: Tested for alpha-2 adrenoceptor-Mediated Pressor Response in Pithed Rats; Dose ratio by subsequent administration of antagonist (yohimbine) intravenously at a dose of 1 mg/kg; format: functional; details: route intravenous
How it was run: (§1)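 Pithed rats; drugs given iv through the cannulated right femoral vein at 1 mL/kg after at least 30 min equilibration. Pressor responses to the agonist were recorded as rises in diastolic blood pressure (mmHg), with and without pretreatment with prazosin (0.1 mg/kg, iv; α1-selective) or yohimbine (1 mg/kg, iv; α2-selective). Shift of the agonist dose-response was expressed as a dose ratio (mean ± SEM).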

[2] = test system: Rattus norvegicus; experiment: The dose required to increase diastolic blood pressure by 50 mmHg in pithed rats after intravenous administration; format: functional; details: Artery
How it was run: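 Pithed rat preparation with the right femoral vein cannulated for iv dosing (1 mL/kg). At least 30 min equilibration preceded drugs. Pressor effect was read as the increase in diastolic blood pressure (mmHg), and heart rate was recorded by a pulse-triggered cardiotachometer. Values are mean ± SEM.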

[3] = test system: Rattus norvegicus; experiment: Tested for alpha1 adrenoceptor-Mediated Pressor Response in Pithed Rats; Dose ratio subsequent administration of antagonist (Prazosin) intravenously at a dose of 0.1 mg/kg; format: functional; details: route intravenous; how it was run: as §1
[4] = test system: Adrenergic receptor alpha (Rattus norvegicus); experiment: The selectivity was evaluated against alpha 1 and alpha 2 adrenoceptors
[5] = test system: Rattus norvegicus; experiment: Tested for alpha-1 adrenoceptor-Mediated Pressor response in Pithed Rats; Dose ratio subsequent administration of antagonist (Prazosin) intravenously at a dose of 0.1 mg/kg; format: functional; details: route intravenous
How it was run: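 Pithed rats; drugs given iv via the right femoral vein at 1 mL/kg after at least 30 min equilibration. The pressor response is the rise in diastolic blood pressure (mmHg). Agonist pressor responses were measured after α1-selective blockade with prazosin (0.1 mg/kg, iv), and the dose ratio for the pressor response was derived. Values are mean ± SEM.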

Selectivity [4]: 0.3
SMILES: Cl.Cl.NCCNCCc1ccc(O)c(O)c1
Dose ratio [1]: 5.7
ED50 [2]: 0.028 mg/kg
Dose ratio [3]: 1.7

Selectivity [4]: 2.2
SMILES: Cl.Oc1ccc(CN2C=NCC2)cc1O
Dose ratio [1]: 2.4
ED50 [2]: 0.035 mg/kg
Dose ratio [3]: 5.3

SMILES: Br.Br.CCN1CCc2nc(N)oc2CC1
ED50 [2]: 0.026 mg/kg

Selectivity [4]: 1.3
SMILES: Cl.Cl.NCCNCc1ccc(O)c(O)c1
Dose ratio [1]: 4.4
ED50 [2]: 0.305 mg/kg
Dose ratio [3]: 5.5

SMILES: Oc1ccc(CC2=NCCN2)cc1O
Dose ratio [1]: 0.4
ED50 [2]: 0.00035 mg/kg
Dose ratio [5]: 0.8
Selectivity [4]: 2

SMILES: c1ccc(C2CC2)c(OCC2=NCCN2)c1 [CIRAZOLINE]
ED50 [2]: 0.0006 mg/kg

Selectivity [4]: 0.7
SMILES: Cl.Oc1ccc(CCN2C=NCC2)cc1O
Dose ratio [1]: 2.1
ED50 [2]: 0.024 mg/kg
Dose ratio [3]: 1.3
